Results as given in the array DNA melting data of Ke et al. (doi:10.1101/2024.01.08.574731).

Experiments:
[1] = melting temperature; fluorescence melt of hairpins on a sequencing array, two-state fit, raised by 9.35 °C to match UV melts; conditions: sodium 0.088 M
Outline: (§1)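 With Cy3 and quencher oligos annealed, library hairpins on a sequenced MiSeq flow cell were imaged for Cy3 fluorescence in 50 mM Na-HEPES pH 8.0, 25 mM NaCl, in 2.5 °C steps up to 60 °C. Melting temperature and folding enthalpy were derived from bootstrapped two-state fits of signals normalised to pre-quench Cy3 and to control constructs. Four replicates were combined by inverse variance, with fitted temperatures raised by 9.35 °C to match UV melts.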

[2] = folding enthalpy; higher = less favourable; fluorescence melt of hairpins on a sequencing array, two-state fit; conditions: sodium 0.088 M
Outline: as §1

| Sequence | Tm [1] | folding enthalpy [2] |
| --- | --- | --- |
| GGGTACGGAAACACACCC ((((..(....)..)))) | 32.6 °C | -21.9 kcal/mol |
| GGGTACGGAAACGTATCC ((.((((....)))).)) | 51.8 °C | -30.1 kcal/mol |
| GGGTACTCGAAAGAGCCC (((..(((....)))))) | 39.6 °C | -19.6 kcal/mol |
| GGGTAGCGAAAGCTCCC (((.(((....)))))) | 53.6 °C | -40.3 kcal/mol |
| GGGTAGGGAAACCTACCC (((((((....))))))) | 64 °C | -50.9 kcal/mol |
| GGGTATGCGAAAGCACCC (((..(((....)))))) | 50.4 °C | -21.2 kcal/mol |
| GGGTATGGAAACATACTC (.(((((....))))).) | 44.8 °C | -23 kcal/mol |
| GGGTATGGAAACATGCCC (((.(((....))).))) | 54.3 °C | -50.4 kcal/mol |
| GGGTATGGAAACATGTCC ((..(((....)))..)) | 34 °C | -15.6 kcal/mol |
| GGGTATGGAAACGTACCC (((((.(....).))))) | 50.1 °C | -42.7 kcal/mol |
| GGGTCAGGAAACCAACCC ((((..(....)..)))) | 33 °C | -15.7 kcal/mol |
| GGGTCAGGAAACTAACCC ((((.((....)).)))) | 38.2 °C | -25.4 kcal/mol |
| GGGTCCCGAAAGGGCCC (((.(((....)))))) | 68 °C | -29.5 kcal/mol |
| GGGTCCGAAAGGAACCC ((((((....))).))) | 64.1 °C | -22.1 kcal/mol |
| GGGTCCGAAAGGACACCC ((((((....)))..))) | 55.5 °C | -11 kcal/mol |
| GGGTCCGAAAGGAGCCCC ((((((....)))..))) | 66.4 °C | -11 kcal/mol |
| GGGTCCGAAAGGATGCCC ((((((....)))..))) | 45.5 °C | -24.3 kcal/mol |
| GGGTCCGCGAAAGCGCCC (((..(((....)))))) | 40 °C | -14.9 kcal/mol |
| GGGTCGCGAAAGCGCCC (((.(((....)))))) | 65.3 °C | -22.4 kcal/mol |
| GGGTCGGGAAACCGACTC (.(((((....))))).) | 58.9 °C | -14.4 kcal/mol |
| GGGTCGGGAAACCGGCCC (((.(((....))).))) | 67.1 °C | -36.3 kcal/mol |
| GGGTCTACGAAAGTACCC (((..(((....)))))) | 40.1 °C | -22.5 kcal/mol |
| GGGTCTGAAAAGACCC ((((((....)))))) | 68.4 °C | -26 kcal/mol |

| Sequence | Tm [1] | folding enthalpy [2] |
| --- | --- | --- |
| GGGTCTGGAAACAAACCC ((((.((....)).)))) | 37.9 °C | -31.6 kcal/mol |
| GGGTCTGGAAACAGGCTC (.(.(((....))).).) | 39.9 °C | -23.2 kcal/mol |
| GGGTCTGGAAACGGATCC ((.((.(....).)).)) | 41.8 °C | -33 kcal/mol |
| GGGTGAACGAAAGTTCCC (((..(((....)))))) | 50.1 °C | -14.9 kcal/mol |
| GGGTGAGGAAACTCGCCC (((.(((....))).))) | 57.4 °C | -34 kcal/mol |
| GGGTGCGAAAGCAACCCC ((((((....)))..))) | 66.6 °C | -12.4 kcal/mol |
| GGGTGCGAAAGCACACCC ((((((....)))..))) | 58.3 °C | -10.4 kcal/mol |
| GGGTGCGAAAGCACGCCC ((((((....)))..))) | 55.3 °C | -10.2 kcal/mol |
| GGGTGCGAAAGCAGGCCC ((((((....)))..))) | 52.9 °C | -18.2 kcal/mol |
| GGGTGCGAAAGCATACCC ((((((....)))..))) | 53.5 °C | -19.8 kcal/mol |
| GGGTGCGGAAACGTACCC ((((.((....)).)))) | 61.2 °C | -41.5 kcal/mol |
| GGGTGCGGAAACGTGCCC (((..((....))..))) | 57.3 °C | -39.8 kcal/mol |
| GGGTGGGGAAACCTGCCC (((..((....))..))) | 49.7 °C | -25.5 kcal/mol |
| GGGTGTGCGAAAGCACCC (((..(((....)))))) | 56.6 °C | -11.3 kcal/mol |
| GGGTGTGGAAACACACTC (.(((((....))))).) | 55.4 °C | -23.5 kcal/mol |
| GGGTGTGGAAACACATCC ((.((((....)))).)) | 52.5 °C | -26.4 kcal/mol |
| GGGTGTGGAAACATACCC ((((.((....)).)))) | 52.1 °C | -45.6 kcal/mol |
| GGGTTACGAAAGTAGCCC (((.(((....))).))) | 59.6 °C | -45.7 kcal/mol |
| GGGTTCGAAAGAAAGCCC ((((((....)))..))) | 36 °C | -16 kcal/mol |
| GGGTTCGAAAGAACGCCC ((((((....)))..))) | 50 °C | -11.2 kcal/mol |
| GGGTTCGAAAGAAGGCCC ((((((....)))..))) | 35.6 °C | -20.7 kcal/mol |
| GGGTTCGGAAACGAACTC (.(((((....))))).) | 53.8 °C | -23.3 kcal/mol |
| GGGTTCGGAAACGGACTC (.((.((....)).)).) | 39.1 °C | -25.9 kcal/mol |

| Sequence | Tm [1] | folding enthalpy [2] |
| --- | --- | --- |
| GGGTTGCGAAAGCACCC (((.(((....)))))) | 62.9 °C | -23.7 kcal/mol |
| GGGTTGCGAAAGCACCCC (((.(((....))).))) | 62.9 °C | -19.4 kcal/mol |
| GGGTTGGCGAAAGCCCCC (((..(((....)))))) | 46.3 °C | -15.3 kcal/mol |
| GGGTTGGGAAACCAGTCC ((..(((....)))..)) | 38 °C | -16.4 kcal/mol |
| GGGTTGGGAAACCGACTC (.((.((....)).)).) | 41.2 °C | -16.3 kcal/mol |
| GGGTTTCGAAAGAACCCC (((.(((....))).))) | 51.3 °C | -26.1 kcal/mol |
| GGGTTTGGAAACAAATCC ((.((((....)))).)) | 47.4 °C | -39.6 kcal/mol |
| GGGTTTGGAAACAAGCCC (((.(((....))).))) | 52.7 °C | -32.1 kcal/mol |
| GGTAACGAAAGTTACC ((((((....)))))) | 64.1 °C | -34.7 kcal/mol |
| GGTAACGAAAGTTGAACC ((((((....)))..))) | 30.1 °C | -14.2 kcal/mol |
| GGTAACGAAAGTTTCACC ((((((....)))..))) | 28.8 °C | -9.74 kcal/mol |
| GGTAACGAAAGTTTTACC ((((((....)))..))) | 29.7 °C | -9.8 kcal/mol |
| GGTAACGGAAACGTTATC (.(((((....))))).) | 46.4 °C | -24.5 kcal/mol |
| GGTAACGGAAACGTTGCC ((.((((....)))).)) | 53.8 °C | -50.5 kcal/mol |
| GGTAACGGAAACGTTGTC (..((((....))))..) | 31.6 °C | -16.8 kcal/mol |
| GGTAAGGCGAAAGCCACC (((..(((....)))))) | 43.7 °C | -15.3 kcal/mol |
| GGTAAGGGAAACCCTACC ((((.((....)).)))) | 40 °C | -24.3 kcal/mol |
| GGTAAGGGAAACCTTATC (.(((((....))))).) | 38.1 °C | -25.6 kcal/mol |
| GGTAATACGAAAGTAACC (((..(((....)))))) | 22.7 °C | -9.63 kcal/mol |
| GGTAATCGAAAGATAACC (((.(((....))).))) | 41.7 °C | -26.3 kcal/mol |
| GGTAATGGAAACATTGCC ((.((((....)))).)) | 46.7 °C | -29.2 kcal/mol |
| GGTACAACGAAAGTTACC (((..(((....)))))) | 33.3 °C | -17.3 kcal/mol |
| GGTACAGGAAACCGTACC (((((.(....).))))) | 47.1 °C | -33 kcal/mol |

| Sequence | Tm [1] | folding enthalpy [2] |
| --- | --- | --- |
| GGTACAGGAAACTGTACC (((((((....))))))) | 59.3 °C | -44.5 kcal/mol |
| GGTACAGGAAACTGTGTC (..((((....))))..) | 28.9 °C | -17.6 kcal/mol |
| GGTACCCGAAAGGGACC (((.(((....)))))) | 54.5 °C | -25.9 kcal/mol |
| GGTACCGAAAGGTAGACC ((((((....)))..))) | 41 °C | -13.2 kcal/mol |
| GGTACCGAAAGGTGAACC ((((((....)))..))) | 37.1 °C | -15.5 kcal/mol |
| GGTACCGCGAAAGCGACC (((..(((....)))))) | 28.1 °C | -10.2 kcal/mol |
| GGTACCGGAAACGGTATC (.(((((....))))).) | 51.6 °C | -23.9 kcal/mol |
| GGTACGAAAGTACC (((((....))))) | 65.8 °C | -30.4 kcal/mol |
| GGTACGACGAAAGTCACC (((..(((....)))))) | 32.9 °C | -13.4 kcal/mol |
| GGTACGCGAAAGCGAACC (((.(((....))).))) | 58 °C | -24.8 kcal/mol |
| GGTACGGGAAACCGTACC (((((((....))))))) | 67.8 °C | -33.4 kcal/mol |
| GGTACGGGAAACCGTATC (.(((((....))))).) | 49.7 °C | -25.7 kcal/mol |
| GGTACGGGAAACTGTACC (((((.(....).))))) | 50.9 °C | -34.3 kcal/mol |
| GGTACTCGAAAGAGAACC (((.(((....))).))) | 49.8 °C | -30 kcal/mol |
| GGTACTGGAAACAGTATC (.(((((....))))).) | 44.4 °C | -21.3 kcal/mol |
| GGTACTGGAAACGGTATC (.(((.(....).))).) | 27.7 °C | -13 kcal/mol |
| GGTAGAGGAAACTCCACC (((.(((....))).))) | 31.6 °C | -28.2 kcal/mol |
| GGTAGCGAAAGCTAAACC ((((((....)))..))) | 42.8 °C | -15 kcal/mol |
| GGTAGCGAAAGCTACACC ((((((....)))..))) | 50.5 °C | -9.32 kcal/mol |
| GGTAGCGAAAGCTCAACC ((((((....)))..))) | 34.9 °C | -13.7 kcal/mol |
| GGTAGCGAAAGCTCTACC ((((((....)))..))) | 38.1 °C | -16.4 kcal/mol |
| GGTAGCGAAAGCTGACC ((((((....))).))) | 49.7 °C | -17.2 kcal/mol |
